From PMC2764298 (Biochemical and biophysical research communications, 2009)

Key:
P-gp [1] = biological target: T1, P-gp (Homo sapiens, UniProt P08183); assay: [3H]daunomycin radioactive substrate accumulation assay in MCF-7/DX1 cells; assay type: cell-based; settings: read-out: IC50, cellular accumulation of [3H]daunomycin, [3H]daunomycin 0.25 µCi/mL, scintillation counting
P-gp ATPase activity = P-gp ATPase activity (Homo sapiens, UniProt P08183); assay: P-gp ATPase assay, crude High Five insect cell membranes; assay type: biochemical; settings: Pi release
Chain of P-gp ATPase activity (P08183 whole entry): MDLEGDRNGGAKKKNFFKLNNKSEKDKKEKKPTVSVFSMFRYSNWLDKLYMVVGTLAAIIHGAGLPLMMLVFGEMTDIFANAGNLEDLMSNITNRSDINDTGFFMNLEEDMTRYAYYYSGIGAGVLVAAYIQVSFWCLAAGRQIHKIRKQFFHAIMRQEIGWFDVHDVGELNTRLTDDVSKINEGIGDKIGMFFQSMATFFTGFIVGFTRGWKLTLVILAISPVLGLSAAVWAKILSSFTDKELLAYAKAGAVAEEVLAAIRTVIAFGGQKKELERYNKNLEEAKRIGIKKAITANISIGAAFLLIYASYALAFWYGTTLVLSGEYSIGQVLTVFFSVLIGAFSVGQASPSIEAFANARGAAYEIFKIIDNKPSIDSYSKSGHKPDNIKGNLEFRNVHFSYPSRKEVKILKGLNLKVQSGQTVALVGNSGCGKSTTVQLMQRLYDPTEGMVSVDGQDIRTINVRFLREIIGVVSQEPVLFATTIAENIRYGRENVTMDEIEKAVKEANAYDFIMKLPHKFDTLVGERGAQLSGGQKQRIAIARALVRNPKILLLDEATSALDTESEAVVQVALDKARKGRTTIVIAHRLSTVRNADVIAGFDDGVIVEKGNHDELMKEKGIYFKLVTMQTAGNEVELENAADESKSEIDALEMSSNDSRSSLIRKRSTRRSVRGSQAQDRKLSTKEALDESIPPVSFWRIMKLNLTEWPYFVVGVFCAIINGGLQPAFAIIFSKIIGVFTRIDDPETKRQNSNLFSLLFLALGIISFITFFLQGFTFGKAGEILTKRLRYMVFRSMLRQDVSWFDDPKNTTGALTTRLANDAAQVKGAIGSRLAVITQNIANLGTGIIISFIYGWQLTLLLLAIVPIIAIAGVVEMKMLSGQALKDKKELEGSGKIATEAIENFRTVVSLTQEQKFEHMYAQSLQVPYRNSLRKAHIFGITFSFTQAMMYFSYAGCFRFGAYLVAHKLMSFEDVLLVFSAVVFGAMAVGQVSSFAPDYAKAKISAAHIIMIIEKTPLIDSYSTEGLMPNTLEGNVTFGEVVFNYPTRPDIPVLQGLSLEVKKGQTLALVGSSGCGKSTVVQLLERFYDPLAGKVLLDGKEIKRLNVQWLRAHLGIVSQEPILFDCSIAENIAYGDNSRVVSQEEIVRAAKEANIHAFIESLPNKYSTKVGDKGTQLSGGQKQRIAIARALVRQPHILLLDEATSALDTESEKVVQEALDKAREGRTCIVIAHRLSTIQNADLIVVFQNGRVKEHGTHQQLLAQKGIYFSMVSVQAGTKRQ

P-gp [2] = biological target: T1, P-gp; assay: rhodamine 123 accumulation assay by flow cytometry in MCF-7/DX1 cells; assay type: cell-based
Method in brief: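 P-gp-overexpressing MCF-7/DX1 breast adenocarcinoma cells, maintained with 1 µM doxorubicin. 125,000 cells in suspension loaded with 0.5 µg/mL (1.3 µM) rhodamine 123, alone or with test compound, 30–40 min, 37°C. Pelleted, then re-incubated 30–40 min, 37°C in fresh medium with test compound or 1 µM GF120918. Resuspended in ice-cold PBS pH 7.4; 488 nm laser, 530 band-pass (FL1), 10,000 cells/point. IC50 fitted from concentration series.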

T1 sequence (P08183 whole entry): as above

SMILES	IC50 (P-gp [1])	effect on P-gp ATPase activity at low concentrations (P-gp ATPase activity; Gal-2 < 1 µM)	effect on P-gp ATPase activity at higher concentrations (P-gp ATPase activity; Gal-2 > 5 µM)	more active than the known P-gp inhibitor GF120918 (rhodamine 123 accumulation) (P-gp [2]; MCF-7/DX1 cells, both at 1 µM)	IC50 (P-gp [2])
COc1ccc2c3c1O[C@H]1C[C@@H](OC(=O)CCCCCCCCC(=O)O[C@H]4C=C[C@@]56CCN(C)Cc7ccc(OC)c(c75)O[C@H]6C4)C=C[C@@]31CCN(C)C2 [Gal-2]	2000 ± 400 nM	stimulated ATPase activity	ATPase stimulation was found to decrease in a concentration-dependent manner	approximately 20%	
COc1ccc2c3c1O[C@H]1C[C@@H](O)C=C[C@@]31CCN(C)C2 [galantamine, reference compound]					> 100000 nM
